From ChEMBL document CHEMBL3352590, “How a β-D-glucoside side chain enhances binding affinity to thrombin of inhibitors bearing 2-chlorothiophene as P1 moiety: crystallography, fragment deconstruction study, and evaluation of antithrombotic properties” (J Med Chem, 2014)
≈ marks a conversion by molar mass, not a printed value. Calls of active or inactive are those of the source. The calls are words filed in the database; no cut-off is given here.

How the values were obtained:
Coagulation factor X [1] = molecular target: T1, Coagulation factor X (Homo sapiens, UniProt P00742); test: Inhibition of human factor10a assessed as reduction in hydrolysis of chromogenic substrate S-2765 by Cheng-Prusoff equation analysis
Outline: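 Chromogenic assay at pH 8: 2 nM human fXa with 0.04 mM S-2765, or 0.41 U/mL bovine thrombin with 0.05 mM S-2238 (final). Enzyme preincubated with inhibitor (0.01−100 nM or 0.01−100 μM, ≤1% DMSO); substrate added, A405 followed 5 min.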

Prothrombin [2] = molecular target: T2, Prothrombin (Bos taurus, UniProt P00735); test: Inhibition of bovine thrombin assessed as reduction in hydrolysis of chromogenic substrate S-2238 by Cheng-Prusoff equation analysis
[3] = Aqueous solubility in pH 7.4 0.05 M phosphate buffer by HPLC method; format: physicochemical
Outline: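 Excess solid (4−10 mg) in 0.05 M phosphate buffer pH 7.4 with 0.15 M KCl, shaken 1 h at 25 °C, then 15 min unshaken. Supernatant filtered and quantified by C18 HPLC (MeOH/0.05 M phosphate pH 4.5, UV 288 nm) against calibration curves of peak area.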

[4] = Lipophilicity, logKw of the compound by RP-HPLC method; format: physicochemical
Outline: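 RP-HPLC on C18 column at 25 °C, 1.0 mL/min, UV 288 nm; capacity factors k′ = (tR − t0)/t0 measured at MeOH volume fractions 0.8 to 0.4 in 0.05 steps; log k′w taken as the polycratic capacity factor.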

[5] = Stability in 0.05 M pH 7.4 phosphate buffer containing 0.15 M KCl assessed as unhydrolyzed compound after 4 hrs at 37 degC; format: physicochemical; settings: read-out: Stability
Outline: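 10 mM acetonitrile stock diluted to 250 μM final in 0.05 M phosphate buffer pH 7.40 with 0.15 M KCl, 37 °C; samples withdrawn at t0 and fixed times, filtered and analysed by HPLC (UV 288 nm) for remaining unhydrolyzed compound.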

[6] = Half life in human plasma at 37 degC by HPLC method; format: ADME, cell-free
Outline: (§1)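 10 mM ACN stock diluted to 250 μM final in preheated 37 °C human serum (lyophilized, reconstituted in water). Incubation stopped at fixed times with ice-cold ACN; remaining parent measured by HPLC; first-order half-life derived.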

Plasma [7] = test: Anticoagulant activity in recombinant tissue factor and procoagulant phospholipids-stimulated human citrated plasma assessed as increase in time required to generate first traces of thrombin at 2 to 10 uM by fluorometry based calibrated automated thrombography; format: functional, cell-free
Outline: (§2)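 Pooled citrated human plasma spiked with test compounds at 0.01−10 μM or vehicle; 80 μL plasma incubated 10 min at 37 °C; thrombin generation triggered by low tissue factor, phospholipids and calcium. Lag-time, thrombin peak and endogenous thrombin potential (area under curve) read by calibrated automated thrombography and expressed as percent of vehicle control.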

Plasma [8] = test: Anticoagulant activity in recombinant tissue factor and procoagulant phospholipids-stimulated human citrated plasma assessed as increase in time required to generate first traces of thrombin at 10 uM by fluorometry based calibrated automated thrombography; format: functional, cell-free
Outline: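 Pooled citrated human plasma spiked with test compound or vehicle (0.01−10 μM); clotting triggered by low tissue factor, phospholipids and calcium; thrombin generation followed by calibrated automated thrombography, 80 μL plasma preincubated 10 min at 37 °C. Lag-time = time to first traces of thrombin, expressed as percent of vehicle control plasma.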

Plasma [9] = test: Anticoagulant activity in recombinant tissue factor and procoagulant phospholipids-stimulated human citrated plasma assessed as inhibition of thrombin peak by fluorometry based calibrated automated thrombography; format: functional, cell-free; outline: as §2
Plasma [10] = test: Anticoagulant activity in recombinant tissue factor and procoagulant phospholipids-stimulated human citrated plasma assessed as reduction in endogenous thrombin potential by fluorometry based calibrated automated thrombography; format: functional, cell-free; outline: as §2
Plasma [11] = test: Profibrinolytic activity in tissue factor-induced human plasma exposed to exogenous tissue plasminogen activator assessed as time needed to lyse 50% fibrin clot by turbidimetric assay; format: functional, cell-free
Outline: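 Turbidimetric clot lysis at 37 °C: citrated human plasma spiked with compound or vehicle, plus phospholipids, t-PA (40 ng/mL stock), Tris-NaCl pH 7.4 and TF; clotting started with CaCl2. A405 read each minute for 3 h; lysis time from clot formation to midpoint of turbid-to-clear transition, as percent of vehicle; three independent plasma samples.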

Coagulation factor X [12] = molecular target: T1, Coagulation factor X; test: Inhibition of human factor10a assessed as reduction in hydrolysis of chromogenic substrate S-2765 by Lineweaver-Burk analysis
Outline: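 Human fXa fixed at 2 nM, S-2765 varied 25−200 μM, without or with inhibitor at four concentrations, pH 8, A405 initial rates; Lineweaver−Burk (1/v vs 1/[S]) plots used to assign inhibition type.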

Prothrombin [13] = molecular target: T2, Prothrombin; test: Inhibition of bovine thrombin assessed as reduction in hydrolysis of chromogenic substrate S-2238 by Lineweaver-Burk analysis
[14] = Stability in human plasma assessed as unhydrolyzed compound after 4 hrs at 37 degC by HPLC method; format: ADME, cell-free; settings: read-out: Stability; outline: as §1
Coagulation factor X [15] = molecular target: T1, Coagulation factor X; test: Inhibition of human factor10a assessed as reduction in hydrolysis of chromogenic substrate S-2765 at 1 mM by Cheng-Prusoff equation analysis
Prothrombin (Bos taurus) = Prothrombin (Bos taurus) (UniProt P00735); test: Inhibition of bovine thrombin assessed as reduction in hydrolysis of chromogenic substrate S-2238 at 1 mM by Cheng-Prusoff equation analysis
[16] = Homo sapiens, Plasma, read-out: IC50
[17] = Homo sapiens, Plasma, read-out: EC50

T1 sequence (P00742 41-179 limits assumed): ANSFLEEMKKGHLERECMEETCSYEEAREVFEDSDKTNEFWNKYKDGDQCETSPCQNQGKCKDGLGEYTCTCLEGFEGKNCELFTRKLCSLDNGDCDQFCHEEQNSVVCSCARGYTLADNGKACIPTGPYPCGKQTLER
T1 sequence (P00742 235-488 limits assumed): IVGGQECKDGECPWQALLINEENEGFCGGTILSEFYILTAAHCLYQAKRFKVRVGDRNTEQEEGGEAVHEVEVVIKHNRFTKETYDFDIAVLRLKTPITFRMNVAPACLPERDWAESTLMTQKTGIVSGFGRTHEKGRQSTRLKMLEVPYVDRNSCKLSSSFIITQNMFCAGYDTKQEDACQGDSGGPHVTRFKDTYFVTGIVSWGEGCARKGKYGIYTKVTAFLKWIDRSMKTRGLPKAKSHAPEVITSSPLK

SMILES	Ki (Coagulation factor X [1]) [nM]	Ki (Prothrombin [2]) [nM]	solubility [3] [µM]	logKw [4]	remaining at 4 h [5] [%]	IC50 (Plasma [9]) [nM]	IC50 (Plasma [10]; [16]) [nM]	EC50 (Plasma [11]; [17]) [nM]	inhibition (Coagulation factor X [15]) [%]	inhibition (Prothrombin (Bos taurus)) [%]	Activity (Plasma [7])	fold change (FC) (Plasma [8])	further results
Nc1c(OCCCO[C@@H]2O[C@H](CO)[C@@H](O)[C@H](O)[C@H]2O)cccc1OCc1cc(-c2ccc(Cl)s2)on1	6900	133000	–	–	–	–	–	–	–	–	–	–	–
CC(=O)OC[C@H]1O[C@@H](OCCCOc2cccc(OCc3cc(-c4ccc(Cl)s4)on3)c2NC(=O)C2CCN(C(C)C)CC2)[C@H](OC(C)=O)[C@@H](OC(C)=O)[C@@H]1OC(C)=O	0.25	160	< 1	5.07	> 90	1200	10000	1800	–	–	Active	9	half-life [6]: 2.8 h
CC1CNc2c(cccc2S(=O)(=O)N[C@@H](CCCNC(=N)N)C(=O)N2CC[C@@H](C)C[C@@H]2C(=O)O)C1 (stereo not given in full) [ARGATROBAN]	–	–	–	–	–	1900	2400	600	–	–	–	–	–
CC(C)N1CCC(C(=O)Nc2ccccc2OCCCO[C@@H]2[C@@H](O)[C@H](O)[C@@H](CO)O[C@H]2O)CC1	–	–	–	–	–	–	–	–	14	28	–	–	–
CC(C)N1CCC(C(=O)Nc2ccccc2OCc2cc(-c3ccc(Cl)s3)on2)CC1	0.6	–	530 (≈ 244 µg/mL)	3.49	> 90	10000	–	–	–	–	Active	3	Ki (Coagulation factor X [12]): 0.11 nM; remaining at 4 h [14]: > 90%; IC50 (Plasma [10]): Not Active; EC50 (Plasma [11]): Not Active
Nc1ccccc1OCc1cc(-c2ccc(Cl)s2)on1	11600	31000	–	–	–	–	–	–	–	–	–	–	–

Second part, led by results:

Ki (Coagulation factor X [1]) [nM]	Ki (Prothrombin [2]) [nM]	solubility [3] [µM]	logKw [4]	remaining at 4 h [5] [%]	IC50 (Plasma [9]) [nM]	IC50 (Plasma [10]; [16]) [nM]	EC50 (Plasma [11]; [17]) [nM]	inhibition (Coagulation factor X [15]) [%]	inhibition (Prothrombin (Bos taurus)) [%]	SMILES	Activity (Plasma [7])	fold change (FC) (Plasma [8])	further results
0.09	100	7330 (≈ 5100 µg/mL)	3.07	> 90	300	3400	300	–	–	CC(C)N1CCC(C(=O)Nc2c(OCCCO[C@@H]3O[C@H](CO)[C@@H](O)[C@H](O)[C@H]3O)cccc2OCc2cc(-c3ccc(Cl)s3)on2)CC1	Active	15	Ki (Coagulation factor X [12]): 0.87 nM; Ki (Prothrombin [13]): 96 nM; remaining at 4 h [14]: > 90%
18300	29800	–	–	–	–	–	–	–	–	Nc1c(OCCCO)cccc1OCc1cc(-c2ccc(Cl)s2)on1	–	–	–
–	–	–	–	–	–	–	–	13	16	CC(C)N1CCC(C(=O)Nc2ccccc2)CC1	–	–	–
–	–	–	–	–	–	–	–	16	0	COc1ccccc1NC(=O)C1CCN(C(C)C)CC1	–	–	–
